Reference: ChEMBL document CHEMBL4330165, “Absolute Configuration of Bioactive Azaphilones from the Marine-Derived Fungus Pleosporales sp. CF09-1” (2019)
Converted amounts (≈) assume the structure as drawn.

Columns and labels:
Type in all cases: functional
Alternaria brassicicola = assay: Antifungal activity against Alternaria brassicicola CICC 2646 after 48 hrs by broth dilution assay; conditions: CICC 2646, 48 h
Summary of the method: (§1)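 Conventional broth dilution. Fungi were grown on PDA at 28 °C for 72 h. Seed culture was diluted in PYG (peptone 1.0%, glucose 2.0%, yeast extract 1.0%) in 96-well plates. DMSO stocks (10 mg/mL) were serially diluted to in-test 0.78–100 μg/mL. Plates were incubated 48 h at 28 °C, humidified. Ketoconazole was the positive control and DMSO the negative control. MIC was the endpoint.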

Botryosphaeria dothidea = assay: Antifungal activity against Botryosphaeria dothidea CICC 2678 after 48 hrs by broth dilution assay; conditions: CICC 2678, 48 h; summary of the method: as §1
Fusarium oxysporum = assay: Antifungal activity against […] oxysporum CICC 41029 after 48 hrs by broth dilution assay; conditions: CICC 41029, 48 h; summary of the method: as §1
Vibrio alginolyticus = assay: Antibacterial activity against Vibrio alginolyticus CICC 21664 after 48 hrs by broth dilution method; conditions: CICC 21664, 48 h
Summary of the method: (§2)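 Microbroth dilution in LB medium (peptone 10 g/L, yeast extract 5 g/L, NaCl 10 g/L). Ciprofloxacin served as positive control. MIC was read as the endpoint.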

Vibrio anguillarum = assay: Antibacterial activity against Vibrio anguillarum CICC 10475 after 48 hrs by broth dilution method; summary of the method: as §2
Vibrio parahaemolyticus = assay: Antibacterial activity against Vibrio parahaemolyticus CICC 10552 after 48 hrs by broth dilution method; summary of the method: as §2

Row | MIC (Alternaria brassicicola) [µg/mL] | MIC (Botryosphaeria dothidea) [µg/mL] | MIC (Fusarium oxysporum) [µg/mL] | MIC (Vibrio alginolyticus) [µg/mL] | MIC (Vibrio anguillarum) [µg/mL] | MIC (Vibrio anguillarum; Vibrio anguillarum, CICC 10475, 48 h, read-out: MIC) [µg/mL] | SMILES | MIC (Vibrio parahaemolyticus) [µg/mL] | MIC (Vibrio parahaemolyticus; Vibrio parahaemolyticus, CICC 10552, 48 h, read-out: MIC) [µg/mL]
1 | 13 (≈ 26.9 µM) | 13 (≈ 26.9 µM) | 6.3 (≈ 13.1 µM) | – | – | – | C/C=C(\C)[C@H](OC(C)=O)[C@H](C)C(=O)O[C@@]1(C)C(=O)C=C2C=C(C3=C(C)CCCC3=O)OC=C2C1=O | – | –
2 | 6.3 (≈ 13.1 µM) | 3.1 (≈ 6.45 µM) | 25 (≈ 52 µM) | – | – | – | C/C=C(\C)[C@H](OC(C)=O)[C@H](C)C(=O)O[C@@]1(C)C(=O)C=C2C=C(c3c(C)cccc3O)OC=C2C1=O | – | –
3 | 1.6 (≈ 3.09 µM) | 13 (≈ 25.1 µM) | 1.6 (≈ 3.09 µM) | – | – | – | C/C=C(\C)[C@H](OC(C)=O)[C@H](C)C(=O)O[C@@]1(C)C(=O)C2=COC(C3=C(C)CCCC3=O)=CC2=C(Cl)C1=O | – | –
4 | > 50 | > 50 | > 50 | 25 (≈ 57.5 µM) | – | – | CO[C@@H]1CO[C@@]2(CC3=CC(=O)[C@@](C)(O)[C@@H](OC(=O)c4c(C)cc(O)cc4O)[C@@H]3CO2)C1 | – | –
5 | > 50 | > 50 | > 50 | 25 (≈ 57.5 µM) | – | – | CO[C@H]1CO[C@@]2(CC3=CC(=O)[C@@](C)(O)[C@@H](OC(=O)c4c(C)cc(O)cc4O)[C@@H]3CO2)C1 | – | –
6 | – | – | – | – | 13 (≈ 29.9 µM) | – | COC(CO)CC1=CC2=CC(=O)[C@@](C)(O)[C@@H](OC(=O)c3c(C)cc(O)cc3O)[C@@H]2CO1 (stereo in doubt; 6) | 6.3 (≈ 14.5 µM) | –
7 | – | – | – | – | 6.3 (≈ 14.5 µM) | – | COC(CO)CC1=CC2=CC(=O)[C@@](C)(O)[C@@H](OC(=O)c3c(C)cc(O)cc3O)[C@@H]2CO1 (stereo in doubt; 7) | 25 (≈ 57.5 µM) | –
8 | – | – | – | 13 (≈ 39.2 µM) | – | 6.3 (≈ 19 µM) | O=C(O)c1cn(C2CC2)c2cc(N3CCNCC3)c(F)cc2c1=O [CIPROFLOXACIN] | – | 3.1 (≈ 9.36 µM)

Row | SMILES | MIC (Alternaria brassicicola) [µg/mL] | MIC (Botryosphaeria dothidea) [µg/mL] | MIC (Fusarium oxysporum) [µg/mL] | MIC (Vibrio alginolyticus) [µg/mL] | MIC (Vibrio anguillarum) [µg/mL] | MIC (Vibrio anguillarum; Vibrio anguillarum, CICC 10475, 48 h, read-out: MIC) [µg/mL] | MIC (Vibrio parahaemolyticus) [µg/mL] | MIC (Vibrio parahaemolyticus; Vibrio parahaemolyticus, CICC 10552, 48 h, read-out: MIC) [µg/mL]
9 | CC(=O)N1CCN(c2ccc(OCC3COC(Cn4ccnc4)(c4ccc(Cl)cc4Cl)O3)cc2)CC1 (configuration not stated) [KETOCONAZOLE] | 3.1 (≈ 5.83 µM) | 3.1 (≈ 5.83 µM) | 6.3 (≈ 11.9 µM) | – | – | – | – | –
